An excerpt weighted towards active compounds, which were near 5.7% of everything screened.
SKKanGAS inh: SKKanGAS growth inhibition; S. pyogenes SKKanGAS, kanamycin growth, BacTiter-Glo, 6 h; inhibition, % at 7.5 µM; 300,000 tested, 1.3% active; AID 1662;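 active means mean replicate score, as percent of positive control median, at least 50; inconclusive means mean below 50 but one replicate at or above 50; inactive means mean and every replicate below 50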;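 further: strain carries kanamycin resistance gene driven by streptokinase promoter and grows in 40 µg/ml kanamycin; loss of luminescence reflects streptokinase promoter inhibition or plain growth inhibition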
T cruzi inh: blocks replication of Trypanosoma cruzi; T. cruzi beta-gal in NIH3T3, luminescence, 90 h; inhibition, % (test concentration not listed); 300,000 tested, 1.4% active; AID 1885;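 active means mean inhibition across valid replicates above about 55%, limit read from the data; inconclusive means mean below that limit but half or more replicates reach it; inactive means mean below it, under half of replicates reach it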;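 further: signal also drops with host cell toxicity which is not excluded here; higher percent means less beta-gal luminescence so fewer parasites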
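Assay system: NIH/3T3 fibroblasts plus reporter T. cruzi. Amount: NIH/3T3 cells, 5,000 per well. Buffer or medium: DMEM, 2% fetal bovine serum. Doses: compound pinned at 50 nL/well, DMSO. Schedule: ≥90 h infection period, 3 h prior cell attachment. Signal: luminescent β-galactosidase signal after 60 min lysis. Read-out: parasite load inhibition, %.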
Mdm2 MdmX PPI: inhibitors of human Mdm2/MdmX interaction; inhibition, % at 8 µM; 330,000 tested, 3% active; O15151+Q00987; SaOS-2 split-luciferase Mdm2/MdmX complementation, luminescence; AID 485346;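 active means inhibition of at least 50% at 8 µM in the primary screen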
Target sequence (O15151 whole entry, looked up): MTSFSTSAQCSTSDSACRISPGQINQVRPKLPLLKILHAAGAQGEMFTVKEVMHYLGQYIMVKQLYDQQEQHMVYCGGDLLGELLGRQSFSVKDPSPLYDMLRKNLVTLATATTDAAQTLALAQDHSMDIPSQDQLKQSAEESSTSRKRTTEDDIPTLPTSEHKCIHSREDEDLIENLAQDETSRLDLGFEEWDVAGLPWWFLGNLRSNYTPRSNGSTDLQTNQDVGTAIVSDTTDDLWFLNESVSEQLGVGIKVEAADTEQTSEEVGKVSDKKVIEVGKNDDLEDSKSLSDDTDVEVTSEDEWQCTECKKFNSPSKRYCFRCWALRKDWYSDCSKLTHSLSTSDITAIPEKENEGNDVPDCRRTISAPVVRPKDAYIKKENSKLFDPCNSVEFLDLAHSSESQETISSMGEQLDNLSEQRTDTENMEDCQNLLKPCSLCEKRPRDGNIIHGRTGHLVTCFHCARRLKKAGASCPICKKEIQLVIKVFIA
Target sequence (Q00987 whole entry, looked up): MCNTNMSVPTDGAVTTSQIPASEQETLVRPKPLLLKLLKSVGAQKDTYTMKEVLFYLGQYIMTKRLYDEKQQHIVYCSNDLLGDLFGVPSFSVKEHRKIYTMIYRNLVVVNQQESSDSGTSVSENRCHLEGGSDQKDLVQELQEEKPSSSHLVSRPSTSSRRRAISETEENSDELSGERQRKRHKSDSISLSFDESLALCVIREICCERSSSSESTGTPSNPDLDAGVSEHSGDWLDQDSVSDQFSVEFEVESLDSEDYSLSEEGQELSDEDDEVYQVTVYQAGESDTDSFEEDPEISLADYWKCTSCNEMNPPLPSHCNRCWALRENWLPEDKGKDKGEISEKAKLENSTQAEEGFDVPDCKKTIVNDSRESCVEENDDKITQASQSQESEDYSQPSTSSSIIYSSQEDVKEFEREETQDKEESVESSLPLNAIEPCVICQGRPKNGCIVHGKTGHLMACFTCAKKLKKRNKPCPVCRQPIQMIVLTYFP
Calb FLC: C. albicans growth modulation with fluconazole; C. albicans CaCi-2 (fluconazole-resistant clinical isolate) + fluconazole, Alamar Blue growth, 48 h; growth inhibition, % (no concentration beside the values); 300,000 tested, 0.57% active;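 active means growth inhibition above about 58% in most replicates, limit read from the data, passing the limit was not always enough; inconclusive means exactly half the replicates above a set limit; inactive means most replicates below a set limit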;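 further: all wells also contain fluconazole at 8 µg/ml as a sub-toxic cotreatment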
CSC inhib: cancer stem cell inhibition; inhibition, % at 7.5 µM; cancer stem cell-like cells viability, luminescence; 300,000 tested, 1.1% active; in the data active means inhibition above about 75%; inconclusive means no clear call, values can overlap the other calls; tested in HMLE shEcad cells
Beta apoptosis: beta cell apoptosis inhibition | protection from apoptosis, % (concentration not given with the values) | AID 435005 | INS-1E cytokine-induced death, ATP luminescence, 48 h; percent of positive-control rescue, neutral wells zero | 300,000 tested, 0.8% active;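 active means Every replicate reaches about 75%, or at least half do and their mean reaches it too, limit read from the data; inconclusive means At least half of replicates reach the limit but their mean does not; inactive means Under half of replicates reach the limit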;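 further: higher means more ATP so stronger rescue from cytokine killing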
Mdm2-MdmX conf: human Mdm2/MdmX binding inhibition, confirmed | shares compounds with Mdm2 MdmX PPI | inhibition, % at 8 µM | luminescent assay | 10,000 tested, 55% active | AID 489028; in the data active means inhibition above about 40%
Full FLuc ctr: inhibits full-length luciferase, flagging false Mdm2/MdmX hits. shares compounds with Mdm2 MdmX PPI. SaOS-2 full-length luciferase counterscreen, luminescence. inhibition, % at 8 µM. 6,200 tested, 77% active;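 active means mean inhibition at 8 µM reaching about 37%, which flags the compound as non-specific, limit read from the data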;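 further: p53-null SaOS-2 cells with luciferase driven by a doxycycline-inducible promoter; compound on cells about two nights before reading with doxycycline added after day one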
Numbers stand for hits; n = inactive; u = inconclusive; x = not tested or not shown; + = active, no number.

SMILES | SKKanGAS inh | T cruzi inh | Mdm2 MdmX PPI | Calb FLC | CSC inhib | Beta apoptosis | Mdm2-MdmX conf | Full FLuc ctr
C=C1C(=O)C=C2CN(C(=O)c3ccccc3)[C@@](Cc3ccc(F)cc3)(C(=O)OC)[C@@H]12 | n | n | 100.3 | n | n | 113.2 | 99.8 | n
Cn1c(=O)[nH]c(=O)c2c1nc(N/N=C/c1ccncc1)n2Cc1ccc(Cl)cc1 | n | n | 67 | n | n | n | n | x
CCN1C(=O)c2cccc3c(S(=O)(=O)Nc4ccccn4)ccc1c23 | n | n | 74.7 | n | n | n | 46.5 | 67.8
COc1ccc(-c2csc(NC(=O)c3ccc(S(=O)(=O)N4CCc5ccccc5C4)cc3)n2)cc1 | n | n | n | n | x | n | x | x
NC(N)=N/N=C/c1ccc(OCc2ccccc2)cc1 | n | 71 | 55 | n | n | 82 | n | x
O=c1cc(-c2ccc(O)c(O)c2)oc2ccc3ccccc3c12 | x | x | 55 | x | x | x | 74 | 131
COc1ccc2c(=O)c(-c3ccc(C)cc3)c(-c3ccccc3)oc2c1 | x | x | n | x | x | x | x | x
CC(NS(=O)(=O)c1cn(C)c(=O)n(C)c1=O)c1ccccc1 (configuration not stated) | n | n | n | n | n | n | x | x
COc1ccc(C)cc1N/C(N)=N/c1nc(C)cc(C)n1 | n | n | n | n | n | n | x | x
Cc1cccc(C)c1Nc1c(-c2ccccn2)nc2ccccn12 | 96.6 | 61.1 | 76.7 | n | n | n | 58.3 | 41.3
O=C(CN1C(=O)S/C(=C\c2cccc(Cl)c2)C1=O)NC1C=CS(=O)(=O)C1 (configuration not stated) | n | n | 56.9 | n | n | n | n | x
COc1ccc(C(C#N)c2ccc(Cl)nn2)cc1 (configuration not stated) | n | n | n | n | n | x | x | x
Cn1c(SCC(=O)NC2CCCC2)nnc1C(F)(F)F | x | x | n | x | n | n | x | x
O=C1/C(=C/c2cccc(Br)c2)SC(=S)N1CCC(=O)N(CCO)c1ccccc1 | n | n | 51.9 | n | n | n | n | x
O=C(CSC1=NS(=O)(=O)c2cc(F)ccc2N1)Nc1cccc(F)c1 | n | n | n | n | n | n | x | x
CCN(CC)S(=O)(=O)c1ccc(N2CCc3cc(OC)c(OC)cc3C2)nc1 | n | n | n | n | x | n | x | x
O=C(c1[nH]ncc1-c1cccc(Br)c1)C1CO1 (configuration not stated) | n | n | 50.9 | n | n | n | 43.5 | 50.8
Cc1ccc(NS(=O)(=O)c2ccc(Cl)c(C(=O)Nc3ccccc3-c3nc4ccccc4[nH]3)c2)cc1C | u | 68 | 61 | n | + | n | 77 | 51
CC1CCCCN1C(=O)CSc1nc(C2CC2)nc2c1cnn2-c1ccccc1 (configuration not stated) | n | n | 54 | n | x | x | n | x
Cc1cc(C)c2nc(NNC(=O)c3ccc(S(=O)(=O)N4CCCC(C)C4)cc3)sc2c1 (configuration not stated) | 91.9 | 61.3 | 82.6 | n | 118.6 | 107.1 | 86.2 | 45.3
COC(=O)c1c(C)oc2ccc(N(C(=O)c3ccncc3)S(=O)(=O)c3ccccc3)cc12 | n | n | n | n | n | x | x | x
O=C1c2ccccc2C2(c3cc(C(F)(F)F)cc(C(F)(F)F)c3)NCCN12 (configuration not stated) | n | n | x | n | n | n | x | x
CCn1c(O)c(N=NC(=O)CNC(=O)Cc2ccccc2)c2ccccc21 | n | n | n | n | n | n | x | x
Cc1cccc(NC(=O)COc2ccccc2C(=O)NC(C)c2ccccc2)c1 (configuration not stated) | n | n | n | n | n | n | x | x
Fc1ccc(-c2nnc(NC3=NCCCCC3)o2)cc1 | n | n | 54.5 | n | n | n | 49.5 | 54.6
SMILES | SKKanGAS inh | T cruzi inh | Mdm2 MdmX PPI | Calb FLC | CSC inhib | Beta apoptosis | Mdm2-MdmX conf | Full FLuc ctr
CN1C(=O)c2cccc3c(S(=O)(=O)Nc4ccccc4F)ccc1c23 | n | n | 51.1 | n | n | n | n | x
CCCOc1ccc(C(=O)N(Cc2cccs2)C2CCS(=O)(=O)C2)cc1 (configuration not stated) | n | n | n | n | n | n | x | x
COC(=O)c1ccc(NC(=O)N(c2ccccc2)c2ccccc2)cc1 | n | n | n | n | n | n | x | x
C[C@H](CO)N1C[C@H](C)[C@@H](CN(C)S(C)(=O)=O)Oc2ccc(NC(=O)Nc3ccccc3)cc2C1=O | x | x | n | x | x | n | x | x
O=C(NC(=O)c1ccccc1)Nc1ccc(Cl)cn1 | n | n | n | n | n | n | x | x
Cc1ccnc(N2C(=O)c3cccc4c([N+](=O)[O-])ccc(c34)C2=O)c1 | n | 63.7 | 100.3 | n | 121.1 | n | n | x
CC1=C(C)/C(=N\OS(=O)(=O)c2ccccc2)C=CC1=O | n | 55 | 95 | n | n | 113 | 84 | 53
COc1ccc2[nH]cc(/C=C/c3cc[n+](C)cc3)c2c1 | n | n | n | n | n | n | x | x
Cc1sc2ncnc(SC(C)C(=O)N3c4ccccc4Sc4ccccc43)c2c1C (configuration not stated) | n | n | 55.0 | n | u | n | n | x
CSCCC(=O)N1CC[C@@H](N2CCN(c3ccccc3F)CC2)[C@H](O)C1 | n | n | n | n | n | n | x | x
O=C1/C(=C/c2ccccc2)SC(=S)N1CC(=O)N1CCCCC1c1cccnc1 (configuration not stated) | n | n | 85 | n | n | n | n | n
COCc1cc(=O)[nH]c(/N=C(\N)Nc2cccc(C)c2)n1 | n | n | n | n | n | n | x | x
NC(=O)c1cc2c(s1)-c1cc(Cl)ccc1SC2 | n | n | n | n | n | n | x | x
CCc1ccc(NSc2ccccc2[N+](=O)[O-])cc1 | 76.0 | n | 50.3 | n | n | n | 41.9 | 64.8
CCN(CC)c1ccc(N2C(=O)/C(=C/c3cccs3)SC2=S)cc1 | n | n | 52 | n | n | n | n | x
CCOc1ccc(OCCn2c(S(=O)(=O)O)nc3c(N)ncnc32)cc1 | n | n | n | n | n | n | x | x
COc1ccc(NC(=O)Nc2cccc3c2O[C@@H](CN(C)S(=O)(=O)c2cn(C)cn2)[C@@H](C)CN([C@H](C)CO)C3=O)cc1 | x | x | n | x | n | n | x | x
COc1cc(OC)c(NC(=O)CCCNC(=O)Cn2cnc3sc(C)c(C)c3c2=O)cc1Cl | n | n | n | n | n | x | x | x
